The values below come from ChEMBL document CHEMBL4184239, “Therapeutic effects of isothiocyanate prodrugs on rheumatoid arthritis” (Bioorg Med Chem Lett, 2018).

Each structure is given as a SMILES string. Activity calls are given as the source filed them.

Data set [1] is described as follows: in vivo. As to conditions: rat.
Data set [2] is described as follows: clinical. As to conditions: human, in vivo.
The nature of data set [3]: Prodrug conversion in mouse plasma assessed as Tmax for formation of 1-isothiocyanato-4-(methylsulfinyl)butane measured after 24 hrs by HPLC method. The format is ADME, cell-free.
For data set [4], the species on record is Danio rerio. Put plainly: Anti-inflammatory activity in EGFP transgenic Zebrafish model of neutrophil inflammation assessed as reduction in number of neutrophil migration at 5 ug/ml incubated for 3 hrs by stereofluorescence microscopy. The data set is classed as functional, organism-based. The method in brief: (§1)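 72 h post-fertilization EGFP transgenic zebrafish, 24 larvae split into 4 groups (vehicle control, reference, two test articles); compound added to culture wells for 3 h; migrating neutrophils counted; P vs control by statistical comparison.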

Data set [5] in a line: Stability in HEPES buffer at pH 4.4 measured within 24 hrs by HPLC method. The data set is classed as physicochemical. As to conditions: pH 4.4, 24 h. A digest of the protocol: (§2)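 Prodrug incubated in HEPES buffer at pH 4.4 or pH 7.4; concentrations of prodrug and released isothiocyanate followed over time (up to 24 h and beyond) to build concentration–time curves.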
Data set [6] can be described thus: Stability in mouse plasma assessed as time duration for complete drug degradation by HPLC method. The data set is classed as ADME, cell-free.
Data set [7] is described as follows: Half life in mouse plasma by HPLC method. The format is ADME, cell-free.
Data set [8] can be described thus: Prodrug conversion in mouse plasma assessed as formation of 1-isothiocyanato-4-(methylsulfinyl)butane measured after 24 hrs by HPLC method. The data set is classed as ADME, cell-free.
The species named for data set [9] is Danio rerio. Put plainly: Anti-inflammatory activity in EGFP transgenic Zebrafish model of neutrophil inflammation assessed as reduction in number of neutrophil migration at 30 ug/ml incubated for 3 hrs by stereofluorescence microscopy. The data set is classed as functional, organism-based. The method in brief: as §1
The species named for data set [10] is Danio rerio. The experiment in a line: Anti-inflammatory activity in EGFP transgenic Zebrafish model of neutrophil inflammation assessed as reduction in number of neutrophil migration at 0.5 ug/ml incubated for 3 hrs by stereofluorescence microscopy. The format is functional, organism-based. A digest of the protocol: as §1
A short description of data set [11]: Prodrug conversion in mouse plasma assessed as formation of 5-(4-isothiocyanatobutylthio)-1-phenyl-1H-tetrazole measured after 24 hrs by HPLC method. The format is ADME, cell-free.
Data set [12] relates to Mus musculus. Put plainly: Toxicity in Kunming white mouse assessed as effect on body weight at 200 mg/kg, po dosed everyday for 5 weeks measured from day 30 onwards. The format is organism-based. As to conditions: in vivo, 840 h. A digest of the protocol:
(§3)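 Mice were dosed orally once daily at 200 mg/kg for 5 weeks alongside an untreated control group. Survival and body weight were recorded over the dosing period and compared with controls.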

The nature of data set [13]: Prodrug conversion in mouse plasma assessed as Tmax for formation of 5-(4-isothiocyanatobutylthio)-1-phenyl-1H-tetrazole measured after 24 hrs by HPLC method. The data set is classed as ADME, cell-free.
The species named for data set [14] is Danio rerio. Put plainly: Potency index, ratio of dexamethasone to test compound anti-inflammatory activity in EGFP transgenic Zebrafish model of neutrophil inflammation assessed as reduction in number of neutrophil migration incubated for 3 hrs by stereofluorescence microscopy. The data set is classed as functional.
The test system of data set [15] is Rattus norvegicus. The experiment in a line: Toxicity in Wistar rat model of Freund's complete adjuvant-induced rheumatoid arthritis model assessed as increase in body weight at 20 mg/kg, po dosed every day from day 16 after initial inflammation (reference value: 84.6 g). The data set is classed as organism-based. As to conditions: in vivo.
Data set [16] concerns Rattus norvegicus. The experiment in a line: Toxicity in Wistar rat model of Freund's complete adjuvant-induced rheumatoid arthritis model assessed as increase in body weight at 40 mg/kg, po dosed every day from day 16 after initial inflammation (reference value: 84.6 g). The data set is classed as organism-based. As to conditions: in vivo.
Data set [17] deals with Rattus norvegicus. Put plainly: Anti-inflammatory activity in Wistar rat model of Freund's complete adjuvant-induced rheumatoid arthritis model assessed as reduction in paw swelling at 10 mg/kg, po dosed every day from day 16 after initial inflammation and measured after 10 days. The data set is classed as functional, organism-based. A digest of the protocol:
(§4)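 Wistar rats with Freund's complete adjuvant-induced arthritis, 30 randomized into 5 groups; oral daily dosing from day 16 after initial inflammation, reference 1 mg/kg, test 10, 20, 40 mg/kg; paw swelling degree tracked over days; P < .05 vs model group.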

Data set [18] relates to Rattus norvegicus. The experiment in a line: Anti-inflammatory activity in Wistar rat model of Freund's complete adjuvant-induced rheumatoid arthritis model assessed as reduction in paw swelling at 10 to 40 mg/kg, po dosed every day from day 16 after initial inflammation. The data set is classed as functional, organism-based. A digest of the protocol:
as §4

Data set [19] deals with Rattus norvegicus. Put plainly: Anti-inflammatory activity in Wistar rat model of Freund's complete adjuvant-induced rheumatoid arthritis model assessed as reduction in paw swelling at 10 to 20 mg/kg, po dosed every day from day 16 after initial inflammation and measured after 10 days. The data set is classed as functional, organism-based. The method in brief:
as §4

Data set [20] relates to Rattus norvegicus. Put plainly: Toxicity in Wistar rat model of Freund's complete adjuvant-induced rheumatoid arthritis model assessed as increase in body weight at 10 mg/kg, po dosed every day from day 16 after initial inflammation (reference value: 84.6 g). The format is organism-based. As to conditions: in vivo.
Data set [21] concerns Mus musculus. The experiment in a line: Toxicity in Kunming white mouse assessed as survival at 200 mg/kg, po dosed everyday for 5 weeks. The data set is classed as organism-based. As to conditions: in vivo, 840 h. A digest of the protocol: as §3
Data set [22] concerns Rattus norvegicus. The experiment in a line: Anti-inflammatory activity in Sprague-Dawley rat model of carrageenan-induced paw edema assessed as reduction in hind paw volume at 10 to 50 mg/kg, po dosed for 2 times at 6 hrs after carrageenan injection measured after 8 to 10 hrs. The format is functional, organism-based. As to conditions: in the assay text read “at 2 and 6 hrs” for “at 6 hrs”. The method in brief: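 Sprague-Dawley rats, 30 randomized into 5 groups (6 per group); oral dosing twice, at 2 h and 6 h after finishing carrageenan injection into paw; reference 5 mg/kg, test 10, 20, 50 mg/kg; swelling followed over time (to 10 h); significance vs model group.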
Background: In the carrageenan paw model, swelling and tenderness develop within hours.

In data set [23] the test system is Rattus norvegicus. Put plainly: Anti-inflammatory activity in Wistar rat model of Freund's complete adjuvant-induced rheumatoid arthritis model assessed as reduction in paw swelling at 1 mg/kg, po dosed every day from day 16 after initial inflammation and measured after 10 days. The format is functional, organism-based. The method in brief: as §4
The test system of data set [24] is Rattus norvegicus. The experiment in a line: Anti-inflammatory activity in Wistar rat model of Freund's complete adjuvant-induced rheumatoid arthritis model assessed as reduction in paw swelling at 1 mg/kg, po dosed every day from day 16 after initial inflammation. The format is functional, organism-based. A digest of the protocol:
as §4

The nature of data set [25]: Drug level in HEPES buffer at pH 7.4 treated with 2-(2-(2-(dimethylamino)ethoxy)ethoxy)ethyl 4-(1-phenyl-1H-tetrazol-5-ylthio)butylcarbamodithioate assessed as active compound formation measured at 2 hrs by HPLC method. The format is physicochemical. As to conditions: pH 7.4, 2 h. A digest of the protocol:
as §2

A short description of data set [26]: Drug level in mouse plasma treated with 2-(2-(2-(dimethylamino)ethoxy)ethoxy)ethyl 4-(1-phenyl-1H-tetrazol-5-ylthio)butylcarbamodithioate assessed as active compound formation measured after 24 hrs by HPLC method. The data set is classed as ADME, cell-free.
Data set [27] is described as follows: Drug level in HEPES buffer at pH 7.4 treated with 2-(2-(2-(dimethylamino)ethoxy)ethoxy)ethyl 4-(1-phenyl-1H-tetrazol-5-ylthio)butylcarbamodithioate assessed as active compound formation measured during 2 to 30 hrs by HPLC method. The format is physicochemical. A digest of the protocol:
as §2

In general, half-life refers to the time needed for the level to fall by half in the phase considered. Read a high half-life as slow loss. Usually Tmax stands for the time from dosing to the highest level.

On to `C[S+]([O-])CCCCN=C=S` (stereo not given) [SULFORAPHANE], for which the half-life is 2.2 h in [1] and 1.77 h in data set [2].

On to `CN(C)CCOCCOCCSC(=S)NCCCC[S+](C)[O-]` (stereo not given), for which the Tmax in data set [3] worked out at 2 h. In addition, the result in [4] was Active. Besides, the Stability entry in data set [5] is given as “Stable”. Moreover, in data set [6], the Time worked out at 24 h. In data set [7], this compound gave a half-life of 6 h. Besides, in data set [8], the Drug metabolism result was “Metabolite_Detected”.

On to `C[C@@H]1C[C@H]2[C@@H]3CCC4=CC(=O)C=C[C@]4(C)[C@@]3(F)[C@@H](O)C[C@]2(C)[C@@]1(O)C(=O)CO`, for which the outcome in data set [9] was Active.

Consider `CN(C)CCOCCOCCSC(=S)NCCCCSc1nnnn1-c1ccccc1`, for which the result in data set [10], in [17], in data set [18], in [19] and in [22] was Active. Moreover, the Drug metabolism entry in data set [11] is on record as “Metabolite_Detected”. Also, the Activity entry is “Non-Toxic” in data set [12]; 70.8 g in [15]; 58.2 g in [16]; 80.8 g in [20]; “Non-Toxic” in data set [21]. Further, the Tmax in data set [13] was found to be 2 h. Besides, in [14], the Ratio is reported as 300. For the same compound, the Stability entry in [5] was “Stable”. Further, in data set [6], the Time amounted to 10 h. The half-life in data set [7] is 6 h.

Regarding `CN(Cc1cnc2nc(N)nc(N)c2n1)c1ccc(C(=O)N[C@@H](CCC(=O)O)C(=O)O)cc1`, the outcome in data set [23] and in data set [24] was Active.

In the case of `S=C=NCCCCSc1nnnn1-c1ccccc1`, the Drug uptake result in data set [25], in data set [26] and in data set [27] was “Active” in each case.
